The results in this text go back to ChEMBL document CHEMBL1147872, “Syntheses of new tetrasubstituted thiophenes as novel anti-inflammatory agents” (Eur J Med Chem, 2007).

Format in all cases: functional
In one experiment the test system is Mus musculus. Kind of experiment: Analgesic activity in Albino mouse assessed as protection against acetic acid-induced writhing at 10 mg/kg, ip within 30 mins. Particulars: route intraperitoneal. An outline of the steps: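 Mice (20–25 g, either sex) starved 16 h, six per group, given 10 mg/kg i.p.; vehicle control received 1% DMSO at 0.5 ml/100 g. After 1 h, 0.1 ml of 3% acetic acid was given. Writhes were counted over 30 min, and the group mean was expressed as % inhibition versus control. Student's t-test was used.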
On the technique in general: An intraperitoneal irritant provokes the stretching counted in writhing tests.

The test system of experiment [1] is Rattus norvegicus. Kind of experiment: Antiinflammatory activity in Albino rat assessed as protection against carrageenan-induced hind paw oedema at 10 mg/kg, po after 3 hrs. The procedure, abridged: (§1)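 Rats (150–250 g, either sex) were fasted 18 h and grouped in sixes. Compounds or standards were given orally as a suspension in 5% DMSO. After 1 h, 0.1 ml of 1% carrageenin was injected subplantar into the right hind paw. Paw volume was read by mercury plethysmometer at once and at 3 h. % protection = 100(1−Vt/Vc) versus vehicle.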
A general note: The carrageenan paw model is a standard test of acute inflammation.

Experiment [2] deals with Rattus norvegicus. The experiment in a line: Antiinflammatory activity in Albino rat assessed as protection against carrageenan-induced hind paw oedema at 20 mg/kg, po after 3 hrs. An outline of the steps:
as §1

Experiment [3] concerns Rattus norvegicus. Kind of experiment: Antiinflammatory activity in Albino rat assessed as protection against carrageenan-induced hind paw oedema at 40 mg/kg, po after 3 hrs. The procedure, abridged: as §1
Experiment [4] can be described thus: Antioxidant activity assessed as nitric oxide radical scavenging activity at 5 ug/ml after 150 mins. An outline of the steps: (§2)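 Sodium nitroprusside (10 mmol) in PBS at physiological pH was incubated with sample at 25 °C for 150 min in a 3 ml reaction. Aliquots taken every 30 min were mixed 1:1 with Griess reagent (1% sulphanilamide, 0.1% naphthylethylenediamine in 2% H3PO4), and absorbance was read at 546 nm. Runs were done in triplicate, and % scavenging was calculated against the blank.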

The nature of experiment [5]: Antioxidant activity assessed as nitric oxide radical scavenging activity at 10 ug/ml after 150 mins. The procedure, abridged: as §2
Experiment [6] in a line: Antioxidant activity assessed as nitric oxide radical scavenging activity at 15 ug/ml after 150 mins. An outline of the steps: as §2
Experiment [7] is described as follows: Antioxidant activity assessed as nitric oxide radical scavenging activity at 20 ug/ml after 150 mins. An outline of the steps:
as §2

Experiment [8] is described as follows: Antioxidant activity assessed as nitric oxide radical scavenging activity at 25 ug/ml after 150 mins. An outline of the steps: as §2
The nature of experiment [9]: Antioxidant activity assessed as nitric oxide radical scavenging activity at 30 ug/ml after 150 mins. An outline of the steps: as §2
The nature of experiment [10]: Antioxidant activity assessed as nitric oxide radical scavenging activity at 35 ug/ml after 150 mins. The procedure, abridged: as §2
Experiment [11] in a line: Inhibition of nitric oxide radical scavenging activity. The procedure, abridged:
as §2

Calls of active or inactive are those of the source. The calls are words filed in the database; no cut-off is given here.

Turning to `COc1ccc(C(=O)c2sc(Nc3ccc(Cl)cc3)c(C(=O)O)c2C)cc1`, the Activity with Mus musculus was 30%; with Rattus norvegicus [1], 49%; with Rattus norvegicus [2], 49%; in the experiment on Rattus norvegicus [3], 43%. In addition, the result in experiment [4], in experiment [5], in [6], in experiment [7], in [8] and in experiment [9] was inactive. In addition, the result in experiment [10] and in experiment [11] was inactive.
For the compound `COC(=O)c1c(Nc2ccc(C)cc2)sc(C(=O)c2ccc(C)cc2)c1C`, the Activity in the experiment with Mus musculus turned out to be 22%; in the experiment on Rattus norvegicus [1] it was 32%; in the experiment with Rattus norvegicus [2] it was 36%; with Rattus norvegicus [3] it was 37%. For the same compound, the outcome in experiment [4], in experiment [5], in [6], in [7], in [8] and in experiment [9] was inactive. Moreover, the result in [10] and in experiment [11] was inactive.
For the compound `Cc1ccc(C(=O)c2sc(Nc3ccc(F)cc3)c(C(=O)O)c2C)cc1`, the Activity in the experiment on Mus musculus was found to be 22%; in the experiment with Rattus norvegicus [1], 38%; with Rattus norvegicus [2], 44%; with Rattus norvegicus [3] it was 42%. In addition, the outcome in [4], in experiment [5], in experiment [6], in experiment [7], in [8] and in [9] was inactive. Also, the result in [10] and in experiment [11] was inactive.
`COC(=O)c1c(Nc2ccccc2)sc(/C(=N/O)c2ccc(OC)cc2)c1C`: the figures for the Activity in the experiment on Rattus norvegicus [1], in the experiment on Rattus norvegicus [2] and with Rattus norvegicus [3] were 5%, 38% and 34%, respectively.
As for `COC(=O)c1c(Nc2ccc(Cl)cc2)sc(C(=O)c2ccc(C)cc2)c1C`, the Activity in the experiment with Mus musculus amounted to 43%; with Rattus norvegicus [1], 34%; with Rattus norvegicus [2], 66%; in the experiment with Rattus norvegicus [3], 26%. The result in [4], in [5], in [6], in experiment [7], in experiment [8] and in [9] was inactive. In addition, the result in experiment [10] and in experiment [11] was inactive.
`COC(=O)c1c(Nc2ccccc2)sc(/C(=N/O)c2ccc(C)cc2)c1C`: the figures for the Activity with Rattus norvegicus [1], with Rattus norvegicus [2] and in the experiment on Rattus norvegicus [3] were 13%, 21% and 30%, respectively.
In the same order, the values of `COC(=O)c1c(Nc2ccc(F)cc2)sc(/C(=N/O)c2ccc(OC)cc2)c1C` are 20%, 25% and 30%.
The matching figures for `COC(=O)c1c(Nc2ccc(Cl)cc2)sc(/C(=N/O)c2ccc(OC)cc2)c1C`: 3%, 12% and 30%.
In the case of `COC(=O)c1c(Nc2ccc(Cl)cc2)sc(/C(=N\O)c2ccc(C)cc2)c1C`, the figures for the Activity in the experiment on Rattus norvegicus [1], in the experiment on Rattus norvegicus [2] and in the experiment with Rattus norvegicus [3] were 13%, 29% and 42%, respectively.
With `CC(C)Cc1ccc(C(C)C(=O)O)cc1` (stereo not drawn) [IBUPROFEN], the values for the Activity with Mus musculus and with Rattus norvegicus [2] were 60% and 33%, respectively.
With `COC(=O)c1c(Nc2ccc(C)cc2)sc(/C(=N/O)c2ccc(OC)cc2)c1C`, the Activity with Rattus norvegicus [1] was found to be 22%; in the experiment with Rattus norvegicus [2], 27%; in the experiment with Rattus norvegicus [3], 30%.
